Test results taken from the RNAGym collection of RNA variant scans (doi:10.1126/science.aae0568).
Variants at the floor of the assay were thinned out.

B1: tRNA (parent)
chain: GUUCCGUUGGCGUAAUGGUAACGCGUCUCCCUCCUAAGGAGAAGACUGCGGGUUCGAGUCCCGUACGGAACG

Variants of: B1
Experiment: yeast fitness relative to wild type (ratio to wild type); higher = fitter; tRNA-Arg(CCU), competitive growth, 37 C, YPD
How it was run: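 A pool of Saccharomyces cerevisiae strains, each with a tRNA-Arg(CCU) gene variant at the native genomic locus, was competed in YPD at 37°C for 24 hours across six parallel replicates. The variants had been chemically synthesised at a 3% per-site mutation rate over 69 sites, and gene amplicons before and after competition were read by 100-nucleotide paired-end sequencing. Darwinian fitness relative to wild type rested on changes in genotype frequencies. Genotypes required ≥ 100 starting reads, and estimates < 0.5 were set to 0.5.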

Row | Variant | yeast fitness
1 | GUUCCGUUGGCGUAAUGGUAACGCGUCUGCCUCCUAAGGAGAAGACUGCGGGUUUGAGGCCCGUACGGAACG | ≤ 0.5
2 | GUUCCGUUGGCGUAAUGGUAACGCGUCUGCCUCCUAAGGAGAAGACUGCGGGUUCGAGUGCCGUACGGAACG | 0.851
3 | GUUCCGUUGGCGUAAUGGUAACGCGUCUGCCUCCUAAGGAGAAGACUGCGGGUUCGAGUGUCGUACGGAACG | 0.52
4 | GUUCCGUUGGCGUAAUGGUAACGCGUCUGCCUCCUAAGGAGAAGACUGCGGGUUCGAGUCAUGUACGGAACG | ≤ 0.5
5 | GUUCCGUUGGCGUAAUGGUAACGCGUCUGCCUCCUAAGGAGAAGACUGCGGGUUCGAGUCGCGUACGGAACG | 0.54
6 | GUUCCGUUGGCGUAAUGGUAACGCGUCUGCCUCCUAAGGAGAAGACUGCGGGUUCGAGUCGCGUAGGGAACG | 0.558
7 | GUUCCGUUGGCGUAAUGGUAACGCGUCUGCCUCCUAAGGAGAAGACUGCGGGUUCGAGUCUCGUACGGAACG | 0.685
8 | GUUCCGUUGGCGUAAUGGUAACGCGUCUGCCUCCUAAGGAGAAGACUGCGGGUUCGAGUCCAGUACGGAACG | 0.506
9 | GUUCCGUUGGCGUAAUGGUAACGCGUCUGCCUCCUAAGGAGAAGACUGCGGGUUCGAGUCCAGUAUGGAACG | ≤ 0.5
10 | GUUCCGUUGGCGUAAUGGUAACGCGUCUGCCUCCUAAGGAGAAGACUGCGGGUUCGAGUCCUGUACGGAACG | 0.721
11 | GUUCCGUUGGCGUAAUGGUAACGCGUCUGCCUCCUAAGGAGAAGACUGCGGGUUCGAGUCCCGUAAGGAACG | 0.506
12 | GUUCCGUUGGCGUAAUGGUAACGCGUCUGCCUCCUAAGGAGAAGACUGCGGGUUCGAGUCCCGUAUGGAACG | 0.648
13 | GUUCCGUUGGCGUAAUGGUAACGCGUCUGCCUCCUAAAGAGAUGACUGCGGGUUCGAGUCCCGUACGGAACG | 0.689
14 | GUUCCGUUGGCGUAAUGGUAACGCGUCUGCCUCCUAAGAAAAAGACUGCGGGUUCGAGUCCCGUACGGAACG | ≤ 0.5
15 | GUUCCGUUGGCGUAAUGGUAACGCGUCUGCCUCCUAAGCAGAAGACUGCGGGUUCGAGUCCCGUACGGAUCG | 0.633
16 | GUUCCGUUGGCGUAAUGGUAACGCGUCUGCCUCCUAAGGACAAGACUGCGGGUUCGUGUCCCGUACGGAACG | ≤ 0.5
17 | GUUCCGUUGGCGUAAUGGUAACGCGUCUGCCUCCUAAGGACAAGACUGCGGGUUCGAGUCCCGUAGGAAACG | 0.587
18 | GUUCCGUUGGCGUAAUGGUAACGCGUCUGCCUCCUAAGGAGAAAACUGCGGGUUCGUGUCCCGUACGGAACG | 0.553
19 | GUUCCGUUGGCGUAAUGGUAACGCGUCUGCCUCCUAAGGAGAAAACUGCGGGUUCGAGUCCCGGACGGAACG | ≤ 0.5

Row | Variant | yeast fitness
20 | GUUCCGUUGGCGUAAUGGUAACGCGUCUGCCUCCUAAGGAGAACACUGCGGGUUCGAGUCCCGUACGGAACG | 0.755
21 | GUUCCGUUGGCGUAAUGGUAACGCGUCUGCCUCCUAAGGAGAACUCAGCGGGUUCGAGUCCCGUACGGAACG | ≤ 0.5
22 | GUUCCGUUGGCGUAAUGGUAACGCGUCUGCCUCCUAAGGAGAACACUGGGGGUUCGAGUCGCGUACGGAACG | ≤ 0.5
23 | GUUCCGUUGGCGUAAUGGUAACGCGUCUGCCUCCUAAGGAGAAUACUGCGGGUUCGAGUCCCGUGCGGAACG | ≤ 0.5
24 | GUUCCGUUGGCGUAAUGGUAACGCGUCUGCCUCCUAAGGAGAAGACUACGGGUUCGAGUCCCGUACGGAACG | 0.586
25 | GUUCCGUUGGCGUAAUGGUAACGCGUCUGCCUCCUAAGGAGAAGACUACGGGUUCGAGUCCCGUACGGUACG | 0.542
26 | GUUCCGUUGGCGUAAUGGUAACGCGUCUGCCUCCUAAGGAGAAGACUACGGGUUCGAGUCCCGUACGGAUCG | ≤ 0.5
27 | GUUCCGUUGGCGUAAUGGUAACGCGUCUGCCUCCUAAGGAGAAGACUAUGGGUUCGAGUCCCGUACGGAACG | ≤ 0.5
28 | GUUCCGUUGGCGUAAUGGUAACGCGUCUGCCUCCUAAGGAGAAGACUACGGGUUGGGGUCCCGUACGGAACG | ≤ 0.5
29 | GUUCCGUUGGCGUAAUGGUAACGCGUCUGCCUCCUAAGGAGAAGACUCCGGGUUCGAGUCCCGUACGGAACG | 0.563
30 | GUUCCGUUGGCGUAAUGGUAACGCGUCUGCCUCCUAAGGAGAAGACUCUGGGUUCGAGUCACGUACGGAACG | ≤ 0.5
31 | GUUCCGUUGGCGUAAUGGUAACGCGUCUGCCUCCUAAGGAGAAGACUGCAGGUUCGAGUCCCGUUCGGAACG | ≤ 0.5
32 | GUUCCGUUGGCGUAAUGGUAACGCGUCUGCCUCCUAAGGAGAAGACUGCCGGUUCGAGUCCCGUACGGAACG | 0.607
33 | GUUCCGUUGGCGUAAUGGUAACGCGUCUGCCUCCUAAGGAGAAGACUGCCGGUUUGAGUCCCGUACGGAACG | ≤ 0.5
34 | GUUCCGUUGGCGUAAUGGUAACGCGUCUGCCUCCUAAGGAGAAGACUGCCGGCUCGAGUCCCGUACGGAACG | ≤ 0.5
35 | GUUCCGUUGGCGUAAUGGUAACGCGUCUGCCUCCUAAGGAGAAGACUGCGCGUUCGAGUCCCGUACGGAACG | 0.55
36 | GUUCCGUUGGCGUAAUGGUAACGCGUCUGCCUCCUAAGGAGAAGACUGCGGCUUCGAGUCCCGUACGGAACG | ≤ 0.5
37 | GUUCCGUUGGCGUAAUGGUAACGCGUCUGCCUCCUAAGGAGAAGACUGCGGGUUCAAGUCCCGUACGGAACG | 0.632
38 | GUUCCGUUGGCGUAAUGGUAACGCGUCUGCCUCCUAAGGAGAAGACUGCGGGUUCAAGUCCCGUACGGUACG | ≤ 0.5
